Legend:
Leishmania donovani [1] = assay: Antileishmanial activity against wild type Leishmania donovani HU3 promastigotes […] assessed as inhibition of parasite growth incubated for 72 hrs by automatic microtiter plate reader analysis; assay type: functional, organism-based
RAW264.7 = assay: Cytotoxicity against mouse RAW264.7 cells assessed as inhibition of cell growth incubated for 72 hrs by MTS assay; assay type: functional, cell-based; conditions: RAW264.7, 72 h
Method in brief: (§1)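 Cells in DMEM + 10% heat-inactivated FBS with penicillin/streptomycin at 37 °C, 5% CO2. They were seeded at 1 × 10^4/well and incubated with a concentration series for 72 h at 37 °C. Viability was read by MTS/PMS assay at 490 nm and IC50 derived.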

[2] = biological target: T1, Voltage-gated inwardly rectifying potassium channel KCNH2 (Homo sapiens, UniProt Q12809); assay: Inhibition of human ERG stably overexpressed in HEK293 cells incubated for 30 mins by FLIPR assay; assay type: toxicity, cell-based; conditions: human, hek293, 0.5 h; time 30 min
T1 sequence (Q12809 whole entry): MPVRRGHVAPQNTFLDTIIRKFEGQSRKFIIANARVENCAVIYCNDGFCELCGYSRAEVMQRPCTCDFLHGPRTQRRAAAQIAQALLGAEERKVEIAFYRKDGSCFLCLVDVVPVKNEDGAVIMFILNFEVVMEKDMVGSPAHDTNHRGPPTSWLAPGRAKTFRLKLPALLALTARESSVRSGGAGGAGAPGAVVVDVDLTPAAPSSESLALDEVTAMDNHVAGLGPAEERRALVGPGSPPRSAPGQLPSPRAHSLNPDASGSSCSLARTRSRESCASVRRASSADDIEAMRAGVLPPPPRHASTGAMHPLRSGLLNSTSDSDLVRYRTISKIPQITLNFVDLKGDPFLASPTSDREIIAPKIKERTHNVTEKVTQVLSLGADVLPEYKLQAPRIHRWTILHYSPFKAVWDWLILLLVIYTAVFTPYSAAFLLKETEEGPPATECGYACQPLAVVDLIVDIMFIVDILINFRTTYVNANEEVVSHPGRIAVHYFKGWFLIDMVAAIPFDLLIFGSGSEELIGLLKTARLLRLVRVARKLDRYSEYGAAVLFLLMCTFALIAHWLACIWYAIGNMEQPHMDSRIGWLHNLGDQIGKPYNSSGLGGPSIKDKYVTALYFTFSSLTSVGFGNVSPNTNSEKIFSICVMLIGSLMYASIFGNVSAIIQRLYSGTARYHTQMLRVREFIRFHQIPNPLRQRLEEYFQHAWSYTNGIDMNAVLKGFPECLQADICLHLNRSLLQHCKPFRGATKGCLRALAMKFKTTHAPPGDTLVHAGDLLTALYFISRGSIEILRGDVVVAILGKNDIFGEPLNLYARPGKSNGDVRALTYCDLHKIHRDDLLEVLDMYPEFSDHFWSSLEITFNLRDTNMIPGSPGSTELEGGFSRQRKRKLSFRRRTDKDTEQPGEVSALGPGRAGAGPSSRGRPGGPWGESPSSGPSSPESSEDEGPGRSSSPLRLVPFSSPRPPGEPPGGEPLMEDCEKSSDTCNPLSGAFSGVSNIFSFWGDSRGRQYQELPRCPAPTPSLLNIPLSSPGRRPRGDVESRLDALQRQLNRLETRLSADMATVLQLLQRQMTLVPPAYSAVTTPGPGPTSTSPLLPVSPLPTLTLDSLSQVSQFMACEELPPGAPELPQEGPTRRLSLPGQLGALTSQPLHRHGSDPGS

[3] = Hepatotoxicity against mouse TAMH cells assessed as cell viability at 7.8 to 125 uM incubated for 24 to 48 hrs by MTT assay; assay type: toxicity, cell-based; conditions: dose lower 7.8 µM, time lower 24 hrs, dose upper 125 µM, time upper 48 hrs, read-out: Activity
Method in brief: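 TAMH mouse liver cells in FCS-free DMEM/F12 with 5% PANEXIN NTA, 10 mM nicotinamide and gentamicin. Seeded at 20 000/well and attached 24 h at 37 °C, 5% CO2. DMSO-diluted compounds were applied for 24 or 48 h. MTT was added for 4 h, formazan dissolved in DMSO and A570 read. Viability was background-corrected and expressed relative to DMSO controls; mean ± SD, ≥3 experiments.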

Leishmania amazonensis [4] = assay: Antileishmanial activity against wild type Leishmania amazonensis LV78 promastigotes […] assessed as inhibition of parasite growth incubated for 72 hrs by automatic microtiter plate reader analysis; assay type: functional, organism-based
Method in brief: (§2)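 Promastigotes were grown in Schneider's medium (4 mM glutamine, gentamicin, 10% heat-inactivated FBS, pH 6.9, 27 °C). Cells were seeded at 1.5 × 10^5/well and exposed to a concentration series for 72 h at 27 °C.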

[5] = Metabolic stability in rat liver S9 fraction assessed as compound remaining at 20 uM measured after 32 mins in presence of NADP and GSH by HPLC analysis; assay type: ADME, subcellular; conditions: read-out: Stability
Method in brief: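 Rat liver S9 (final 4 mg/mL) in 50 mM phosphate pH 7.4 with NADPH-regenerating system (0.3 mM NADP+, 5.3 mM glucose-6-phosphate, G6PDH), 10 mM MgCl2 and 5 mM EDTA. Pre-warmed 10 min at 37 °C, then 20 μM compound and 5.5 μM GSH added. Samples taken at 0, 16 and 32 min were quenched in ice-cold acetonitrile. HPLC (254/280 nm) peak area was expressed relative to 0 min.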

Leishmania donovani [6] = assay: Antileishmanial activity against miltefosine resistant Leishmania donovani HU3MILR40 promastigotes […] assessed as inhibition of parasite growth incubated for 72 hrs by automatic microtiter plate reader analysis; assay type: functional, organism-based
Method in brief: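 Promastigote (free parasite) assay: Schneider's Drosophila medium with 4 mM glutamine, 25 μg mL−1 gentamicin, 10% heat-inactivated FBS, pH 6.9, 27 °C. 1.5 × 10^5 promastigotes per well exposed to a concentration series for 72 h at 27 °C.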

Leishmania major = assay: Antileishmanial activity against wild type Leishmania major FV1 promastigotes […] assessed as inhibition of parasite growth incubated for 72 hrs by automatic microtiter plate reader analysis; assay type: functional, organism-based; method in brief: as §2
hERG (KCNH2) = hERG (KCNH2) (Homo sapiens, UniProt Q12809); assay: (§3) Inhibition of human ERG stably overexpressed in HEK293 cells assessed as remaining activity at 6 uM incubated for 30 mins by FLIPR assay; assay type: toxicity, cell-based; conditions: HEK293 cells stably overexpressing hERG, read-out: Activity
hERG (KCNH2), sequence (Q12809 whole entry): as above
Method in brief: (§4)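 HEK-293 cells stably expressing hERG, seeded at 60 000/well and grown 24 h. Compounds were added in DMSO (final 0.5%) and incubated 30 min in the dark. After 20 s baseline, Tl+ stimulus (3 mM) was added and fluorescence (ex 485/em 535 nm) recorded for 2.5 min.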

[7] = Metabolic stability in rat liver microsome assessed as compound remaining at 20 uM measured after 32 mins in presence of NADP and GSH by HPLC analysis; assay type: ADME; conditions: liver microsomes, read-out: Stability
Method in brief: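 Rat liver microsomes (final 2 mg/mL) in 50 mM phosphate pH 7.4 with 0.3 mM NADP+, 5.3 mM glucose-6-phosphate, G6PDH, 10 mM MgCl2 and 5 mM EDTA. 20 μM compound added at 37 °C. Aliquots at 0, 16 and 32 min were quenched in ice-cold acetonitrile and centrifuged. HPLC peak area at 254/280 nm was expressed relative to 0 min.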

Leishmania braziliensis [8] = assay: Antileishmanial activity against wild type Leishmania braziliensis UA847 promastigotes […] assessed as inhibition of parasite growth incubated for 72 hrs by automatic microtiter plate reader analysis; assay type: functional, organism-based; method in brief: as §2
[9] = Cytotoxicity against mouse L929 cells assessed as inhibition of cell growth incubated for 72 hrs by MTS assay; assay type: toxicity, cell-based; method in brief: as §1
[10] = biological target: T1, Voltage-gated inwardly rectifying potassium channel KCNH2; assay: as §3; assay type: toxicity, cell-based; conditions: hek293, 0.5 h, 6 µM; method in brief: as §4
Leishmania donovani [11] = assay: Antileishmanial activity against wild type Leishmania donovani HU3 amastigotes infected in mouse peritoneal macrophage assessed as inhibition of parasite growth incubated for 72 hrs by giemsa staining based analysis; assay type: functional, organism-based
Method in brief: (§5)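 Mouse peritoneal macrophages in DMEM + 10% heat-inactivated FBS, penicillin/streptomycin; 1 × 10^5 cells per well on coverslips, adhered overnight at 37 °C, 5% CO2, non-adherent cells washed off. Infected overnight with late-log promastigotes at parasite:macrophage 40:1. Compound exposure 72 h at 37 °C; Giemsa stain, amastigotes per 100 macrophages counted, IC50 derived; means ± SD of 3–4 independent experiments.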

Leishmania braziliensis [12] = assay: Antileishmanial activity against wild type Leishmania braziliensis UA847 amastigotes infected in mouse peritoneal macrophage assessed as inhibition of parasite growth incubated for 72 hrs by giemsa staining based analysis; assay type: functional, organism-based
Method in brief: (§6)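 Mouse peritoneal macrophages (1 × 10^5/well on coverslips, DMEM + 10% heat-inactivated FBS, penicillin/streptomycin) adhered overnight at 37 °C, 5% CO2. They were infected overnight with late-log promastigotes at a 20:1 parasite:macrophage ratio. Cells were then treated with compound for 72 h at 37 °C and Giemsa-stained. Amastigotes per 100 macrophages were counted to derive IC50; mean ± SD of 3–4 independent experiments.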

[13] = Cytotoxicity against mouse peritoneal macrophage assessed as inhibition of cell growth incubated for 72 hrs by giemsa staining based analysis; assay type: toxicity; conditions: peritoneal macrophages
Leishmania amazonensis [14] = assay: Antileishmanial activity against wild type Leishmania amazonensis LV78 amastigotes infected in mouse peritoneal macrophage assessed as inhibition of parasite growth incubated for 72 hrs by giemsa staining based analysis; assay type: functional, organism-based; method in brief: as §6
Leishmania donovani [15] = assay: Antileishmanial activity against miltefosine resistant Leishmania donovani HU3MILR40 amastigotes infected in mouse peritoneal macrophage assessed as inhibition of parasite growth incubated for 72 hrs by giemsa staining based analysis; assay type: functional, organism-based; method in brief: as §5
[16] = Hepatotoxicity against human HepG2 cells assessed as cell viability at 125 uM incubated for 48 hrs by MTT assay; assay type: toxicity, cell-based; conditions: HepG2 cells, read-out: Activity
Method in brief: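 HEP-G2 cells in RPMI 1640 + 10% heat-inactivated FBS, penicillin/streptomycin. Seeded at 15 000/well and attached 24 h at 37 °C, 5% CO2. Compounds were serially diluted in DMSO, with 24 or 48 h exposure. MTT (2.5 mg/mL solution) was added for 4 h, formazan dissolved in DMSO and A570 read. Viability was background-corrected against DMSO-treated cell controls; mean ± SD, ≥3 experiments.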

[17] = Selectivity ratio of IC50 for cytotoxicity against mouse peritoneal macrophage assessed as inhibition of cell growth to IC50 for antileishmanial activity against miltefosine resistant Leishmania donovani HU3MILR40 amastigotes infected in mouse peritoneal macrophage assessed as inhibition of parasite growth; assay type: toxicity, cell-based; conditions: peritoneal macrophages, read-out: Ratio IC50

Structure (SMILES) | IC50 (Leishmania donovani [1]) [µM] | IC50 (RAW264.7) [µM] | IC25 [2] [µM] | viability at up to 125 µM [3] [%] | IC50 (Leishmania amazonensis [4]) [µM] | remaining at 32 min, 20 µM [5] [%] | IC50 (Leishmania donovani [6]) [µM] | IC50 (Leishmania major) [µM] | activity at 0.5 h, 6 µM (hERG (KCNH2)) [%] | remaining at 32 min, 20 µM [7] [%] | IC50 (Leishmania braziliensis [8]) [µM] | IC50 at 72 h [9] [µM] | inhibition (INH) [10] | IC50 (Leishmania donovani [11]) [µM] | IC50 (Leishmania braziliensis [12]) [µM] | IC50 at 72 h [13] [µM] | IC50 (Leishmania amazonensis [14]) [µM] | IC50 (Leishmania donovani [15]) [µM] | viability at 48 h, 125 µM [16] [%] | selectivity ratio [17]
CSc1ccc(CCc2ncc([N+](=O)[O-])n2C)cc1 | 12.5 | > 91.7 | 9.8 | > 50 | 27.2 | 47.5 | 7.1 | 9.1 | 64 | 0 | 17.5 | > 100 | – | – | – | – | – | – | – | –
Cn1c([N+](=O)[O-])cnc1COc1ccc(S(C)(=N)=O)cc1 (stereo not drawn) | 12.2 | > 100 | > 100 | > 50 | 14.6 | 100 | 12.3 | 2.7 | – | 100 | 9.6 | > 100 | Not_active | – | – | – | – | – | – | –
Cn1c([N+](=O)[O-])cnc1C(=O)Nc1ccc(F)cc1C(F)(F)F | 8.1 | > 100 | > 6.2 | > 50 | 4.5 | 100 | 12.2 | 1.2 | – | 100 | 2.3 | > 100 | – | > 10 | > 10 | > 100 | > 10 | > 10 | – | –
C[S+]([O-])c1ccc(C(=O)Nc2ccc3c(c2)B(O)OC3(C)C)cc1 (stereo not drawn) | > 16.8 | > 100 | 25.7 | > 50 | > 20 | 100 | > 20 | > 20 | – | 95.2 | > 20 | > 100 | Not_active | – | – | – | – | – | 54.2 | –
CSc1ccc(NC(=O)c2ncc([N+](=O)[O-])[nH]2)cc1 | > 20 | > 68.7 | > 12.5 | 56 | > 20 | 68.2 | > 13.9 | > 20 | – | 18.4 | > 20 | 84.7 | Not_active | – | – | – | – | – | – | –
CSc1ccc(C(=O)Nc2ccc3c(c2)B(O)OC3(C)C)cc1 | 11.9 | 73.6 | > 6.2 | > 50 | 3.6 | 61.3 | 15.4 | 3.9 | 66 | 8 | 4.4 | > 100 | – | > 10 | > 10 | > 100 | > 10 | > 10 | 54 | –
CSc1ccc(NCc2ncc([N+](=O)[O-])n2C)cc1 | > 20 | > 100 | 3.1 | > 50 | > 20 | 73.4 | 11.9 | 9.5 | 48 | 0 | > 20 | > 100 | – | – | – | – | – | – | – | –
CSc1ccc(OC[C@H]2Cn3cc([N+](=O)[O-])nc3O2)cc1 | 1.1 | > 95.3 | 3.1 | > 50 | 1.9 | 92.1 | 0.4 | 5.7 | 46 | 64.7 | 1.4 | > 100 | – | 0.4 | 1 | > 86 | 0.7 | 0.6 | – | > 143

Source: ChEMBL document CHEMBL6134787, “Fexinidazole optimization: enhancing anti-leishmanial profile, metabolic stability and hERG safety” (RSC Med Chem, 2024)
